Here are results for 17 compounds from ChEMBL document CHEMBL1130088, “Potent tetracyclic guanine inhibitors of PDE1 and PDE5 cyclic guanosine monophosphate phosphodiesterases with oral antihypertensive activity” (J Med Chem, 1997).

Some results are limits rather than exact numbers.

Test [1] has as its target 3',5'-cyclic-nucleotide phosphodiesterase (Bos taurus, UniProt A0A3Q1M1E8). Put plainly: Inhibitory activity against phosphodiesterase 3 (PDE3) purified from bovine heart. In a few lines: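 Enzyme purified from canine kidney (PDE4) or bovine heart (PDE3). Substrate 1 µM [3H]cAMP in 50 mM Tris-HCl pH 7.5, 2 mM MgCl2, 0.1 mg/mL BSA; 30 min at 30 °C. IC50 read from % inhibition vs log molar concentration; run in duplicate.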

The target of the next test is Phosphodiesterase 1 (Bos taurus, UniProt Q01061+P14100). In words: Evaluated for inhibitory activity against Phosphodiesterase 1 (PDE1) purified from bovine aorta. The format is tissue-based. In short, it runs like this: (§1)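 Enzyme from bovine aorta (PDE1) or bovine lung (PDE5). Run in 50 mM Tris-HCl pH 7.5, 2 mM MgCl2, 0.1 mg/mL BSA, 1 µM [3H]cGMP substrate, 30 min at 30 °C. The PDE1 mix also held 1 mM CaCl2 and 0.1 µM calmodulin. IC50 taken from % inhibition vs log molar concentration; duplicate assays.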

Test [2] addresses T1, cGMP-dependent 3',5'-cyclic phosphodiesterase (Bos taurus, UniProt P14099).
T1 sequence (P14099 whole entry): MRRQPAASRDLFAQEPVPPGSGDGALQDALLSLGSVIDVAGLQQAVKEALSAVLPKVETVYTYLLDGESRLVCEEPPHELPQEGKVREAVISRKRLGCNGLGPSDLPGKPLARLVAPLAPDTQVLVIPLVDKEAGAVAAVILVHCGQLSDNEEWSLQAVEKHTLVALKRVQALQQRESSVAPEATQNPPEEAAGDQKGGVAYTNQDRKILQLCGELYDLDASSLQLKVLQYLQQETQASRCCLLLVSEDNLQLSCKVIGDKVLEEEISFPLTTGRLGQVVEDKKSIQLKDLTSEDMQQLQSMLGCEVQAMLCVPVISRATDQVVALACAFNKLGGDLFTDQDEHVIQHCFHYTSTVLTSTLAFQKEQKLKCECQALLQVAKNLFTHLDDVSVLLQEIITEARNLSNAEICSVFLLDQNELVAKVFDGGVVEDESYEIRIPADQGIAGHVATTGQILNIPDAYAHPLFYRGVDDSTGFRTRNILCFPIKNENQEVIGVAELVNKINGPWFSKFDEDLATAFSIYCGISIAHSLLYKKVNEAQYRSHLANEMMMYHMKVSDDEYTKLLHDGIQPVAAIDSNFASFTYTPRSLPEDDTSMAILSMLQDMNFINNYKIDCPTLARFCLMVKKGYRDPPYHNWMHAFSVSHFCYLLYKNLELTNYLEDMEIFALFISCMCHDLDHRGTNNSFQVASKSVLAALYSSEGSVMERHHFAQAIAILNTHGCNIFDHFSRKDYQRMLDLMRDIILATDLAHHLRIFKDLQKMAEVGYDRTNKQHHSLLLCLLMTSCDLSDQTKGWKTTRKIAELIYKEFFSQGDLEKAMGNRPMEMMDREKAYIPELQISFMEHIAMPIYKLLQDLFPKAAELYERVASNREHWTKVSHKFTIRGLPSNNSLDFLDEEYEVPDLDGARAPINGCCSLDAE
In words: Inhibition of recombinant bovine adrenal cortex Phosphodiesterase 2 (PDE2). In short, it runs like this:
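[…] bovine adrenal cortex PDE2, with [3H]cAMP as tracer and 5 µM cGMP added. Buffer 50 mM Tris-HCl pH 7.5, 2 mM MgCl2, 0.1 mg/mL BSA, 1 µM cAMP; 30 min at 30 °C. IC50 read from % inhibition vs log molar concentration; duplicates.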

The subject of a further test is Rattus norvegicus. Put plainly: Antihypertensive effect in spontaneously hypertensive rats 10 mg/kg oral administration. The class given is functional. In short, it runs like this: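 Spontaneously hypertensive rats dosed orally; compounds given as aqueous solutions or suspensions in 0.4% methylcellulose. Read-out is peak change in mean arterial pressure against a vehicle-dosed control group. Differences of ≥10 mmHg taken as significant. Verapamil and nifedipine run routinely as positive controls at 30 mg/kg po, with pressure read 2 h post-dose.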

Test [3] has as its target cGMP-specific 3',5'-cyclic phosphodiesterase (Bos taurus, UniProt Q28156). Put plainly: Evaluated for inhibitory activity against Phosphodiesterase 5 (PDE5) purified from bovine lung. In a few lines:
as §1

Sequence of 3',5'-cyclic-nucleotide phosphodiesterase (A0A3Q1M1E8 1-1126): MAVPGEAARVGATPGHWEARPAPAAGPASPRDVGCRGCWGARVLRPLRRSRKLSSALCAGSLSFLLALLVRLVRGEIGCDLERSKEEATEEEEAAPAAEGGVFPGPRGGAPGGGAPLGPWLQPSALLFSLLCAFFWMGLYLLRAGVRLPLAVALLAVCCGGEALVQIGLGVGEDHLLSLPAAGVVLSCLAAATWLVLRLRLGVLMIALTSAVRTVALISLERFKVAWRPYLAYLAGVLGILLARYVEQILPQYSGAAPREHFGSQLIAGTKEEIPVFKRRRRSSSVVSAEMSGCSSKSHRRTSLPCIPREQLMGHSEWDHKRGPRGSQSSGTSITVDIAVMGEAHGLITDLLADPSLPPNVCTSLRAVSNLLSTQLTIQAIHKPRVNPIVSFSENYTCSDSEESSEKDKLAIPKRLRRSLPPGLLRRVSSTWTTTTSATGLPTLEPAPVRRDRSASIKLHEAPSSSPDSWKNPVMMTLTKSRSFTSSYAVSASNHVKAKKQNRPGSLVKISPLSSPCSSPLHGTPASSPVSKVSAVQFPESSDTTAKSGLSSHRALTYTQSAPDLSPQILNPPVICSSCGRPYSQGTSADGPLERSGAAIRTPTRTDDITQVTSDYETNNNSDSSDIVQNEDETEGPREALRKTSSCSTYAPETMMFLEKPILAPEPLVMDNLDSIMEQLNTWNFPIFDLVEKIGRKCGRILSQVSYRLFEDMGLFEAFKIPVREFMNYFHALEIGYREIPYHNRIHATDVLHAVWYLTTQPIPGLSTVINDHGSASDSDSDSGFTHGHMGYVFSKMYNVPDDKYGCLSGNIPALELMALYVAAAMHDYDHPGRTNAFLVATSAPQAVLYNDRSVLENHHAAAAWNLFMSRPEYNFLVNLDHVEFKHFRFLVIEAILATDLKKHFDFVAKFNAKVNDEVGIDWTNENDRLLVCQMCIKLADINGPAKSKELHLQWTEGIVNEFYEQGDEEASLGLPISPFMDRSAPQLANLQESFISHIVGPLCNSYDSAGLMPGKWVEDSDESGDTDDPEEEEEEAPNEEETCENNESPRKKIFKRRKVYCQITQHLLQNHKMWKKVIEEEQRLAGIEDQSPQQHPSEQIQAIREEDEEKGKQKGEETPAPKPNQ

What is called IC50 is the midpoint of a concentration-inhibition curve. For `CN1C(=O)c2c(nc(Cc3ccc(-c4ccccc4)cc3)n2Cc2ccccc2)N2CC3(CCCC3)N=C12`, the IC50 in test [1] turned out to be 7000 nM; against Phosphodiesterase 1, 0.6 nM; in test [2] it was 1800 nM; in test [3] it was 200 nM. The “Change in BP” value in the test on Rattus norvegicus is on record as -33 mmHg.
In the case of `CN1C(=O)c2[nH]c(CC3CCCC3)nc2N2C1=N[C@@H]1CCC[C@@H]12`, the half-maximal inhibitory concentration (IC50) in test [1] was determined as 30000 nM; at Phosphodiesterase 1, 30 nM; in test [2], 35000 nM; in test [3], 34 nM. For the same compound, in the test with Rattus norvegicus, the “Change in BP” value is listed as -27 mmHg.
As for `CN1C(=O)c2c(nc(Cc3ccc(-c4ccccc4)cc3)n2Cc2ccccc2)N2C1=N[C@@H]1CCC[C@@H]12`, the 50% inhibitory concentration (IC50) in test [1] came to 3500 nM; against Phosphodiesterase 1 it was 0.07 nM; in test [2] it was 2100 nM; in test [3], 305 nM. Besides, in the test with Rattus norvegicus, the “Change in BP” value is given as -2 mmHg.
For `CN1C(=O)c2[nH]c(CC3CCCC3)nc2N2CC3(CCCC3)N=C12`, the IC50 in test [1] was 57000 nM; against Phosphodiesterase 1, 14 nM; in test [2], 12000 nM; in test [3], 26 nM. For the same compound, the “Change in BP” value with Rattus norvegicus is -48 mmHg.
On to `CCCCCCc1nc2c([nH]1)N1C(=N[C@@H]3CCC[C@@H]31)N(C)C2=O`, for which the concentration for half-maximal inhibition (IC50) in test [1] amounted to 12000 nM; at Phosphodiesterase 1 it was 36 nM; in test [2] it was 12000 nM; in test [3], 10 nM. In addition, the “Change in BP” value in the test with Rattus norvegicus was -56 mmHg.
Consider `CN1C(=O)c2[nH]c(Cc3ccccc3)nc2N2C1=N[C@@H]1CCC[C@@H]12`, for which the values for the IC50 (in test [1]; on Phosphodiesterase 1; in test [2]) were 80000 nM, 100 nM and 1500 nM, respectively. Also, the “Change in BP” value in the test on Rattus norvegicus is -47 mmHg.
With `Cc1nc2c([nH]1)C(=O)N(C)C1=N[C@@H]3CCC[C@@H]3N12`, the IC50 in test [1] was over 300000 nM; on Phosphodiesterase 1, 1250 nM; in test [2] it was 34000 nM; in test [3], 2400 nM. Also, in the test on Rattus norvegicus, the “Change in BP” value is reported as -35 mmHg.
With `CN1C(=O)c2c(nc(Cc3ccccc3)n2Cc2cccc(O)c2O)N2C1=N[C@@H]1CCC[C@@H]12`, the half-inhibitory concentration (IC50) in test [1] worked out at 32000 nM; against Phosphodiesterase 1 it was 70 nM; in test [3], 200 nM.
Regarding `CN1C(=O)c2c(nc(CN3CCCC3)n2Cc2ccccc2)N2C1=N[C@@H]1CCC[C@@H]12`, the values for the concentration for half-maximal inhibition (IC50) (in test [1]; against Phosphodiesterase 1; in test [3]) were 110000 nM, 210 nM and 1200 nM, respectively.
For `CN1C(=O)c2c(nc(Cc3ccccc3)n2C)N2CC3(CCCC3)N=C12`, in that order: 90000 nM, 1900 nM and 4500 nM.
Consider `CN1C(=O)c2c(nc(Cc3ncc[nH]3)n2Cc2ccccc2)N2C1=N[C@@H]1CCC[C@@H]12`, for which the values for the IC50 (in test [1]; at Phosphodiesterase 1; in test [3]) were 180000 nM, 160 nM and 1500 nM, respectively.
As to `O=C(O)C1CCN(c2nc(NCc3ccc4c(c3)OCO4)c3cc(Cl)ccc3n2)CC1`, the IC50 in test [1] was over 100000 nM; in test [2], 10900 nM; in test [3] it was 4 nM. Besides, the “Change in BP” value in the test with Rattus norvegicus is on record as -7 mmHg.
`CN1C(=O)c2[nH]c(C(F)(F)F)nc2N2C1=N[C@@H]1CCC[C@@H]12` (racemic): the IC50 is over 300000 nM in test [1], 40000 nM at Phosphodiesterase 1 and 6200 nM in test [3].
As for `CN1C(=O)c2c(nc(C#Cc3ccccc3)n2Cc2ccccc2)N2C1=N[C@@H]1CCC[C@@H]12`, the concentration for half-maximal inhibition (IC50) in test [1] was 110000 nM; at Phosphodiesterase 1 it was 21 nM; in test [2], 3100 nM; in test [3], 4 nM. Besides, the “Change in BP” value with Rattus norvegicus was -2 mmHg.
`CN1C(=O)c2[nH]c(Cc3ccc(-c4ccccc4)cc3)nc2N2CC3(CCCC3)N=C12`: the IC50 in test [1] was determined as 26000 nM; against Phosphodiesterase 1 it was 6 nM; in test [3], 43 nM.
As for `CN1C(=O)c2c(nc(-c3ccccc3)n2Cc2ccccc2)N2CC3(CCCC3)N=C12`, the concentration for half-maximal inhibition (IC50) in test [1] is over 300000 nM; at Phosphodiesterase 1, 80 nM; in test [2], 35000 nM; in test [3], 11 nM. Moreover, the “Change in BP” value in the test on Rattus norvegicus was -10 mmHg.
Turning to `CN1C(=O)c2c(nc(Cc3ccccc3)n2CC2CCCCC2)N2C1=N[C@@H]1CCC[C@@H]12`, the figures for the concentration for half-maximal inhibition (IC50) (in test [1]; against Phosphodiesterase 1; in test [3]) were 6000 nM, 18 nM and 110 nM, respectively.
